Source: paper PMC9547662 (Investigational new drugs, 2018)

Tests used:
[1] = test system: ARE/Nrf2 transcriptional activity; assay: ARE/NRF2 luciferase reporter assay in ARE/HepG2/Luciferase reporter cells; assay type: cell-based; conditions: 24 hours; for IC50: read-out: IC50 in HepG2 ARE/NRF2 reporter assay, 200μM t-BHQ, compounds 20nM to 10μM
Outline: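 HepG2 ARE-luciferase reporter cells (7,000/well) cultured 24 h before test compound; t-BHQ added 30 min later; 24 h at […]; one-step luciferase reagent, luminescence read. Screen: 5μM, 200 or 500μM t-BHQ, two independent runs, Z-scores normalized to mean of compound-treated wells. Dose-response: […] serial dilutions 20nM–10μM plus 200μM t-BHQ; 0.5% DMSO control; percent of DMSO control.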

[2] = test system: NRF2 nuclear translocation; assay: NRF2 nuclear translocation high-content screen in HepG2 cells; assay type: cell-based; conditions: 0.625-10μM compound + 200μM t-BHQ, 2 hours
MM.1S cells [3] = assay: Detection of mitochondrial superoxide; assay type: cell-based, human; conditions: 24 hours; for mitochondrial superoxide induction (rank among six drug candidates): 0.6, 1.25, 2.5 and 5μM
MM.1S cells [4] = assay: MTS assay of cell growth in MM.1S cells; assay type: cell-based, human
U266 cells [5] = assay: Detection of mitochondrial superoxide; assay type: cell-based, human; conditions: 24 hours
[6] = test system: NRF2 nuclear translocation; assay: NRF2 nuclear translocation assay in MM.1S cells; assay type: cell-based, human; conditions: 2 hours, no t-BHQ
Outline: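 MM.1S cells (300,000/well) exposed 2 h to test compound, DMSO or 2 mM N-acetyl-L-cysteine; fixed 4% PFA 30 min, permeabilized/blocked (2% BSA, 0.1% Triton X-100) 30 min; stained with Hoechst 33342 (4ug/mL) and NRF2-Alexa Fluor 488 antibody (1:1000); high-content imaging and image analysis; NRF2 inhibition expressed as Z-scores.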

U266 cells [7] = assay: Viability by DAPI staining; assay type: cell-based, human; conditions: 5μM, 24 hours
Outline: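 Over 24 hours, U266 cells (RPMI 1640, 10% heat-inactivated FBS, 1% L-glutamine, penicillin-streptomycin; 5% CO2, 37°C) were treated with test compound at 5μM, alone or with 200μM pyocyanin. Vehicle was the negative control and 200μM pyocyanin the positive control. Cells were stained with DAPI, and viability was scored by flow cytometry as percentage DAPI-negative. Mean and SEM are reported.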

U266 cells [8] = assay: MTS assay of cell growth in U266 cells; assay type: cell-based, human; conditions: 5μM single agent, 24, 48 and 72 hours

IC50 [1] [nM]	Molecule	effect on nuclear translocation of NRF2 (ratio of cytoplasmic to nuclear NRF2) [2]	mitochondrial superoxide induction (rank among six drug candidates) (MM.1S cells [3])	also measured
160	Cc1ccc(C(=O)Cn2c3c(sc2=N)CCCC3)cc1 [Pifithrin-α, pifithrin-α]			
2700	C=CCc1cccc(/C=N/NC(=O)CN2CCN(Cc3ccccc3)CC2)c1O [PAC-1]			
620	vitamin B12			
2410	O=C1NCCc2[nH]c(-c3ccncc3)cc21 [PHA-767491]	affected nuclear translocation of NRF2	most potent superoxide inducer	cell growth (MM.1S cells [4]; 2.5μM and 5μM, 48 hours): significant inhibition of cell growth
	CC(C)(C)c1cc(O)ccc1O [t-BHQ, tert-butylhydroquinone]			induction of NRF2 transcriptional activity ([1]; 200μM or 500μM t-BHQ, HepG2 cells): robust induction of NRF2 transcriptional activity
	Cn1c2cccc(=O)c-2nc2ccccc21 [Pyocyanin, pyocyanin]			mitochondrial superoxide induction (MM.1S cells [3]; serial dilutions 0 to 300μM): efficient and dose-dependent induction of mitochondrial superoxide; mitochondrial superoxide induction (U266 cells [5]; serial dilutions 0 to 300μM): efficient and dose-dependent induction of mitochondrial superoxide
310	N#C/C(=C(/N)Sc1ccc(N)cc1)c1ccccc1C(F)(F)F [SL-327]	affected nuclear translocation of NRF2	followed by AZ-628 and SL-327	effect on nuclear translocation of NRF2 [6]: anticipated inhibitory effect on nuclear translocation of NRF2
1000	Cc1ccc(NC(=O)c2cccc(C(C)(C)C#N)c2)cc1Nc1ccc2ncn(C)c(=O)c2c1 [AZ-628]	affected nuclear translocation of NRF2	followed by AZ-628	cell growth (MM.1S cells [4]; 2.5μM and 5μM, 48 hours): significant inhibition of cell growth
	brusatol			viability (percentage of DAPI-negative viable cells) (U266 cells [7]): decreased viability; cell growth (U266 cells [8]): efficiently suppressed growth; mitochondrial superoxide levels (U266 cells [5]; 5μM): increased superoxide levels; cell growth (MM.1S cells [4]; 5μM single agent, 24, 48 and 72 hours): efficiently suppressed growth
